Active and inactive are the calls of the source. The rule behind the calls is not given here.
How the values were obtained:
Rattus norvegicus [1] = assay: Effect on spontaneous pain in Sprague-Dawley rat CCI model assessed as duration of paw withdrawal at 100 mg/kg, ip after 0.5 hr; format: functional; conditions: route intraperitoneal
In short: (§1)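 CCI rats (n = 4) dosed 100 mg/kg i.p. (vehicle 30% v/v PEG 400 in water). After 10 min acclimatization in a cage 5 cm above ground, cumulative time the ipsilateral paw was held off the floor over 5 min recorded, excluding locomotion lifts. Mean ± SEM; ANOVA/Bonferroni versus predrug.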

Rattus norvegicus [2] = assay: Effect on spontaneous pain in Sprague-Dawley rat CCI model assessed as duration of paw withdrawal at 100 mg/kg, ip after 1 hr; format: functional; conditions: route intraperitoneal; in short: as §1
Rattus norvegicus [3] = assay: Effect on spontaneous pain in Sprague-Dawley rat CCI model assessed as duration of paw withdrawal at 100 mg/kg, ip after 1.5 hrs; format: functional; conditions: route intraperitoneal
In short: (§2)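 Unilateral CCI of sciatic nerve (Bennett and Xie) in Sprague-Dawley rats under i.p. pentobarbital sodium (65 mg/kg). Spontaneous pain is scored over 5 min after 10 min acclimatization, as cumulative time the ipsilateral paw is held off the floor. Paw lifts from locomotion or repositioning are excluded. Drug is given at 100 mg/kg i.p. with 30% v/v PEG 400 vehicle. Mean ± SEM, n = 4, compared with predrug by ANOVA/Bonferroni.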

Rattus norvegicus [4] = assay: Effect on spontaneous pain in Sprague-Dawley rat CCI model assessed as duration of paw withdrawal at 100 mg/kg, ip after 2 hrs; format: functional; conditions: route intraperitoneal; in short: as §2
Rattus norvegicus [5] = assay: Anti-dynamic allodynia effect in Sprague-Dawley rat SNL model assessed as latency to paw withdrawal 100 mg/kg, ip after 1.5 hrs; format: functional; conditions: route intraperitoneal
In short: (§3)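 Left L5 spinal nerve ligation rats, tested preoperatively and 9 days postoperatively, then given 100 mg/kg i.p. (vehicle 30% v/v PEG 400 in water). After 10 min acclimatization, plantar surface of affected paw stroked mildly with a cotton-bud; paw lift response recorded. n = 4; retested 0.5-2.5 h post-dose.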

Rattus norvegicus [6] = assay: Anti-dynamic allodynia effect in Sprague-Dawley rat SNL model assessed as latency to paw withdrawal 100 mg/kg, ip after 2.5 hrs; format: functional; conditions: route intraperitoneal; in short: as §3
Rattus norvegicus [7] = assay: Anti-cold allodynia effect in Sprague-Dawley rat SNL model assessed as duration of paw withdrawal 100 mg/kg, ip after 1.5 hrs; format: functional; conditions: route intraperitoneal
In short: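 Left L5 spinal nerve ligation under pentobarbital (65 mg/kg i.p.). Allodynic rats dosed i.p. 100 mg/kg, vehicle 30% v/v PEG 400 in water. Acetone (100-200 µL) misted onto midplantar affected paw after 10 min acclimatization; paw withdrawal duration, mean of three samples at least 3 min apart; n = 4 rats.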

Rattus norvegicus [8] = assay: Effect on spontaneous pain in Sprague-Dawley rat CCI model assessed as duration of paw withdrawal at 100 mg/kg, ip after 2.5 hrs; format: functional; conditions: route intraperitoneal; in short: as §2
Rattus norvegicus [9] = assay: Antihyperalgesic effects in Sprague-Dawley rat CCI model assessed as duration of paw withdrawal at 100 mg/kg, ip after 0.5 hr; format: functional; conditions: route intraperitoneal
Rattus norvegicus [10] = assay: Antihyperalgesic effects in Sprague-Dawley rat CCI model assessed as duration of paw withdrawal at 100 mg/kg, ip after 1 hr; format: functional; conditions: route intraperitoneal
Rattus norvegicus [11] = assay: Antihyperalgesic effects in Sprague-Dawley rat CCI model assessed as duration of paw withdrawal at 100 mg/kg, ip after 1.5 hrs; format: functional; conditions: route intraperitoneal
Rattus norvegicus [12] = assay: Antihyperalgesic effects in Sprague-Dawley rat CCI model assessed as duration of paw withdrawal at 100 mg/kg, ip after 2 hrs; format: functional; conditions: route intraperitoneal
Rattus norvegicus [13] = assay: Antihyperalgesic effects in Sprague-Dawley rat CCI model assessed as duration of paw withdrawal at 100 mg/kg, ip after 2.5 hrs; format: functional; conditions: route intraperitoneal
Rattus norvegicus [14] = assay: Effect on spontaneous pain in Sprague-Dawley rat SNL model assessed as duration of paw withdrawal at 100 mg/kg, ip after 1.5 hrs; format: functional; conditions: route intraperitoneal
In short: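 Rats underwent left L5 spinal nerve ligation (Kim and Chung) under i.p. pentobarbital (65 mg/kg). Spontaneous pain is recorded for 5 min after 10 min acclimatization, as cumulative duration the ipsilateral paw is lifted, excluding locomotor lifts. Dosing is 100 mg/kg i.p. in 30% v/v PEG 400/water, with testing at 0.5–2.5 h. Four rats, mean ± SEM versus predrug, one-way ANOVA with Bonferroni.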

Rattus norvegicus [15] = assay: Antihyperalgesic effects in Sprague-Dawley rat SNL model assessed as duration of paw withdrawal at 100 mg/kg, ip after 0.5 hr, ip; format: functional; conditions: route intraperitoneal
In short: (§4)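 L5 SNL rats (n = 4), dosed 100 mg/kg i.p. (vehicle 30% v/v PEG 400 in water). Pin-prick to midplantar ipsilateral left hindpaw; withdrawal duration, mean of three responses; ≥2 s defined abnormal. Mean ± SEM; one-way ANOVA with Bonferroni versus predrug.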

Rattus norvegicus [16] = assay: Antihyperalgesic effects in Sprague-Dawley rat SNL model assessed as duration of paw withdrawal at 100 mg/kg, ip after 1 hr, ip; format: functional; conditions: route intraperitoneal; in short: as §4
Rattus norvegicus [17] = assay: Antihyperalgesic effects in Sprague-Dawley rat SNL model assessed as duration of paw withdrawal at 100 mg/kg, ip after 1.5 hrs, ip; format: functional; conditions: route intraperitoneal; in short: as §4
Rattus norvegicus [18] = assay: Antihyperalgesic effects in Sprague-Dawley rat SNL model assessed as duration of paw withdrawal at 100 mg/kg, ip after 2.5 hrs, ip; format: functional; conditions: route intraperitoneal; in short: as §4
Rattus norvegicus [19] = species on record: Rattus norvegicus; assay: Anti-dynamic allodynic effect in Sprague-Dawley rat CCI model assessed as latency to paw withdrawal after 0.5 hr; format: functional
In short: (§5)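 Rats with sciatic nerve chronic constriction injury (pentobarbital 65 mg/kg i.p. anaesthesia), baseline and day 9 testing, then drug per randomization table. After 10 min acclimatization, affected plantar surface stroked mildly with a cotton-bud; paw lift recorded. n = 4; retested 0.5-2.5 h post-dose.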

Rattus norvegicus [20] = species on record: Rattus norvegicus; assay: Anti-dynamic allodynic effect in Sprague-Dawley rat CCI model assessed as latency to paw withdrawal after 1 hr; format: functional; in short: as §5
Rattus norvegicus [21] = species on record: Rattus norvegicus; assay: Anti-dynamic allodynic effect in Sprague-Dawley rat CCI model assessed as latency to paw withdrawal after 1.5 hr; format: functional; in short: as §5
Rattus norvegicus [22] = species on record: Rattus norvegicus; assay: Anti-dynamic allodynic effect in Sprague-Dawley rat CCI model assessed as latency to paw withdrawal after 2 hr; format: functional; in short: as §5
Rattus norvegicus [23] = species on record: Rattus norvegicus; assay: Anti-dynamic allodynic effect in Sprague-Dawley rat CCI model assessed as latency to paw withdrawal after 2.5 hr; format: functional; in short: as §5
Rattus norvegicus [24] = assay: Anti-cold allodynia effect in Sprague-Dawley rat CCI model assessed as duration of paw withdrawal 100 mg/kg, ip after 1.5 hr; format: functional; conditions: route intraperitoneal
In short: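 CCI by sciatic nerve ligation under pentobarbital (65 mg/kg i.p.). Rats tested at baseline and 9 days post-surgery; those with allodynia dosed i.p. 100 mg/kg, vehicle 30% v/v PEG 400 in water. Acetone (100-200 µL) misted on midplantar affected paw; withdrawal duration recorded, three samples averaged, at least 3 min apart; n = 4.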

Mus musculus = assay: Neurotoxicity in Swiss Albino mouse at 300 mg/kg, ip after 4 hrs by rotarod test; format: functional, organism-based; design: dose 300 mg/kg
In short: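 Swiss mice (20-25 g) are trained on an accelerating rotorod (10 rpm, 3.2 cm rod), then injected i.p. at 30, 100 or 300 mg/kg, with three per group. Neurotoxicity means failure to keep equilibrium for at least 1 min in each of three trials, checked at 0.5 and 4 h. The value reported is the minimum dose affecting half or more of the mice.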

Compound | Activity (Rattus norvegicus [1]) | Activity (Rattus norvegicus [2]) | Activity (Rattus norvegicus [3]) | Activity (Rattus norvegicus [4]) | Activity (Rattus norvegicus [5]) | Activity (Rattus norvegicus [8]) | Activity (Rattus norvegicus [9]) | Activity (Rattus norvegicus [10]) | Activity (Rattus norvegicus [11]) | Activity (Rattus norvegicus [12]) | Activity (Rattus norvegicus [13]) | Activity (Rattus norvegicus [15]) | Activity (Rattus norvegicus [16]) | Activity (Rattus norvegicus [17]) | Activity (Rattus norvegicus [18]) | Activity (Rattus norvegicus [19]) | Activity (Rattus norvegicus [20]) | Activity (Rattus norvegicus [21]) | Activity (Rattus norvegicus [22]) | Activity (Rattus norvegicus [23]) | other results
NC(=O)N1c2ccccc2C=Cc2ccccc21 [CARBAMAZEPINE] | 24.6 s | 17.8 s | 32.8 s | 67.4 s | 2.9 s | 76.9 s | 13.3 s | 15.7 s | 22.9 s | 21.7 s | 24 s | 11.1 s | 5.2 s | 6.6 s | 5.8 s | 2.7 s | 3.7 s | 4.9 s | 3.4 s | 3.8 s | Activity (Rattus norvegicus [6]): 1.65 s; Activity (Rattus norvegicus [7]): 7.9 s; Activity (Rattus norvegicus [14]): 22.3 s; Activity (Rattus norvegicus [24]): 28.9 s
CN(C)c1ccc(/C=N/NC(=O)NCCCC(=O)O)cc1 | 47.2 s | 48.8 s | 38.2 s | 11.9 s | 7.3 s | 5.2 s | 17.4 s | 13.1 s | 9.7 s | 5.8 s | 4.8 s | 4.7 s | 5.8 s | 5.5 s | 5.8 s | 10.9 s | 10.9 s | 10.3 s | 8.2 s | 8.4 s | Activity (Mus musculus): inactive; Activity (Rattus norvegicus [6]): 1.82 s; Activity (Rattus norvegicus [14]): 16.4 s; Activity (Rattus norvegicus [24]): 14.4 s
NCC1(CC(=O)O)CCCCC1 [GABAPENTIN] | 62.2 s | 15.5 s | 13.1 s | 11 s | 6 s | 18.1 s | 36.8 s | 12.3 s | 10.7 s | 9.2 s | 8.4 s | 20.1 s | 10.2 s | 10 s | 8.8 s | 1.6 s | 4.6 s | 5.5 s | 5.9 s | 6.6 s | Activity (Rattus norvegicus [6]): 6.53 s; Activity (Rattus norvegicus [7]): 7.8 s; Activity (Rattus norvegicus [14]): 10.2 s; Activity (Rattus norvegicus [24]): 9.3 s
O=C(O)CCCNC(=O)N/N=C1\C(=O)Nc2ccccc21 | 38.6 s | 34.9 s | 21.6 s | 20.6 s | – | 20.2 s | 10.8 s | 4.9 s | 8.8 s | 5 s | 27.8 s | 4.7 s | 9.6 s | 45.7 s | 18.7 s | 14.5 s | 12.4 s | 15.5 s | 8.4 s | 0.8 s | Activity (Mus musculus): Active; Activity (Rattus norvegicus [7]): 22.6 s; Activity (Rattus norvegicus [14]): 0.9 s
Nc1nnc(-c2cccc(Cl)c2Cl)c(N)n1 [LAMOTRIGINE] | 69.2 s | 79 s | 76.9 s | 71.2 s | 1.9 s | 67.8 s | 36.2 s | 36.7 s | 35.7 s | 33.7 s | 29.8 s | 22.5 s | 8.2 s | 10.1 s | 17.3 s | 5.7 s | 1.3 s | 0.9 s | 0.9 s | 1 s | Activity (Rattus norvegicus [6]): 0.64 s; Activity (Rattus norvegicus [7]): 21.8 s; Activity (Rattus norvegicus [14]): 2.6 s; Activity (Rattus norvegicus [24]): 32.4 s
O=C(O)CCCNC(=O)N/N=C/c1ccccc1O | 10.5 s | 19.3 s | 23.7 s | 11.2 s | 11.5 s | 7.3 s | 7.5 s | 7.7 s | 4.4 s | 4.1 s | 7.3 s | 17.6 s | 17.3 s | 10.6 s | 17.3 s | 13.6 s | 13.5 s | 11.1 s | 14.6 s | 13.1 s | Activity (Mus musculus): Active; Activity (Rattus norvegicus [6]): 11.32 s; Activity (Rattus norvegicus [7]): 26 s; Activity (Rattus norvegicus [24]): 11.2 s

Reference: ChEMBL document CHEMBL1139875, “Discovery of 4-aminobutyric acid derivatives possessing anticonvulsant and antinociceptive activities: a hybrid pharmacophore approach” (2007)
